# ChEMBL document CHEMBL3865797, “Design, synthesis and biological evaluation of berberine-benzimidazole hybrids as new type of potentially DNA-targeting antimicrobial agents” (Eur J Med Chem, 2016)
# The source made the active and inactive calls. No cut-off for these calls is given here.
# Test system: Candida albicans
# Test: Antifungal activity against Candida albicans ATCC 76615 measured after 24 hrs by two-fold serial dilution method
# Format: functional
# Details: ATCC 76615, 24 h
# Outline: (§1)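 MIC by two-fold serial broth microdilution in 96-well plates, following NCCLS recommendations. Chloromycin, norfloxacin and fluconazole serve as reference drugs. The MIC is read as the lowest concentration that inhibits growth, in µg/mL.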
row,Compound,MIC80
1,COc1ccc2cc3[n+](cc2c1OCc1nc2ccccc2n1Cc1ccccc1F)CCc1cc2c(cc1-3)OCO2.[Cl-],512 µg/mL
2,CCCCCCCn1c(COc2c(OC)ccc3cc4[n+](cc23)CCc2cc3c(cc2-4)OCO3)nc2ccccc21.[Cl-],4 µg/mL
3,COc1ccc2cc3[n+](cc2c1OCc1nc2ccccc2n1Cc1cccc(F)c1)CCc1cc2c(cc1-3)OCO2.[Cl-],512 µg/mL

# Test system: Pseudomonas aeruginosa
# Test: Antibacterial activity against Pseudomonas aeruginosa measured after 24 hrs by two-fold serial dilution method
# Format: functional
# Details: not given
# Outline: as §1
row,Compound,MIC
1,COc1ccc2cc3[n+](cc2c1OCc1nc2ccccc2n1Cc1ccccc1F)CCc1cc2c(cc1-3)OCO2.[Cl-],512 µg/mL
2,CCCCCCCn1c(COc2c(OC)ccc3cc4[n+](cc23)CCc2cc3c(cc2-4)OCO3)nc2ccccc21.[Cl-],16 µg/mL
3,COc1ccc2cc3[n+](cc2c1OCc1nc2ccccc2n1Cc1cccc(F)c1)CCc1cc2c(cc1-3)OCO2.[Cl-],256 µg/mL

# Test system: Proteus vulgaris
# Test: Antibacterial activity against Bacillus proteus ATCC 13315 measured after 24 hrs by two-fold serial dilution method
# Format: functional
# Details: ATCC 13315, 24 h
# Outline: as §1
row,Compound,MIC
1,COc1ccc2cc3[n+](cc2c1OCc1nc2ccccc2n1Cc1ccccc1F)CCc1cc2c(cc1-3)OCO2.[Cl-],128 µg/mL
2,CCCCCCCn1c(COc2c(OC)ccc3cc4[n+](cc23)CCc2cc3c(cc2-4)OCO3)nc2ccccc21.[Cl-],512 µg/mL
3,COc1ccc2cc3[n+](cc2c1OCc1nc2ccccc2n1Cc1cccc(F)c1)CCc1cc2c(cc1-3)OCO2.[Cl-],128 µg/mL

# Test system: Staphylococcus aureus
# Test: Induction of membrane permeabilization in methicillin-resistant Staphylococcus aureus N315 at 12 times MIC by propidium iodide staining-based fluorescence analysis
# Format: functional
# Details: not given
# Outline: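 Cells are exposed to the agent at 12 × MIC, then stained with propidium iodide. The dye enters only cells with compromised membranes and fluoresces on binding DNA, so fluorescence serves as the permeabilization read-out.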
row,Compound,Activity
1,CCCCCCCn1c(COc2c(OC)ccc3cc4[n+](cc23)CCc2cc3c(cc2-4)OCO3)nc2ccccc21.[Cl-],Active

# Test system: not listed separately
# Test: Antifungal activity against Saccharomyces cerevisiae measured after 24 hrs by two-fold serial dilution method
# Format: functional
# Details: not given
# Outline: as §1
row,Compound,MIC80
1,COc1ccc2cc3[n+](cc2c1OCc1nc2ccccc2n1Cc1ccccc1F)CCc1cc2c(cc1-3)OCO2.[Cl-],128 µg/mL
2,CCCCCCCn1c(COc2c(OC)ccc3cc4[n+](cc23)CCc2cc3c(cc2-4)OCO3)nc2ccccc21.[Cl-],512 µg/mL
3,COc1ccc2cc3[n+](cc2c1OCc1nc2ccccc2n1Cc1cccc(F)c1)CCc1cc2c(cc1-3)OCO2.[Cl-],256 µg/mL

# Test system: not listed separately
# Test: Antifungal activity against Candida utilis measured after 24 hrs by two-fold serial dilution method
# Format: functional
# Details: Cyberlindnera jadinii
# Outline: as §1
row,Compound,MIC80
1,COc1ccc2cc3[n+](cc2c1OCc1nc2ccccc2n1Cc1ccccc1F)CCc1cc2c(cc1-3)OCO2.[Cl-],4 µg/mL
2,CCCCCCCn1c(COc2c(OC)ccc3cc4[n+](cc23)CCc2cc3c(cc2-4)OCO3)nc2ccccc21.[Cl-],8 µg/mL
3,COc1ccc2cc3[n+](cc2c1OCc1nc2ccccc2n1Cc1cccc(F)c1)CCc1cc2c(cc1-3)OCO2.[Cl-],8 µg/mL

# Organism: Bos taurus
# Test: Binding affinity to calf thymus DNA assessed as DNA intercalation by neutral red dye based UV-vis spectroscopy
# Details: not given
row,Compound,Activity
1,CCCCCCCn1c(COc2c(OC)ccc3cc4[n+](cc23)CCc2cc3c(cc2-4)OCO3)nc2ccccc21.[Cl-],Active

# Test system: Escherichia coli
# Test: Antibacterial activity against Escherichia coli JM109 measured after 24 hrs by two-fold serial dilution method
# Format: functional
# Details: JM109, 24 h
# Outline: as §1
row,Compound,MIC
1,COc1ccc2cc3[n+](cc2c1OCc1nc2ccccc2n1Cc1ccccc1F)CCc1cc2c(cc1-3)OCO2.[Cl-],128 µg/mL
2,CCCCCCCn1c(COc2c(OC)ccc3cc4[n+](cc23)CCc2cc3c(cc2-4)OCO3)nc2ccccc21.[Cl-],4 µg/mL
3,COc1ccc2cc3[n+](cc2c1OCc1nc2ccccc2n1Cc1cccc(F)c1)CCc1cc2c(cc1-3)OCO2.[Cl-],512 µg/mL

# Organism: Bos taurus
# Test: Binding affinity to calf thymus DNA by UV-vis spectroscopy
# Details: not given
row,Compound,K
1,CCCCCCCn1c(COc2c(OC)ccc3cc4[n+](cc23)CCc2cc3c(cc2-4)OCO3)nc2ccccc21.[Cl-],4.12 ×10⁴ L/mol

# Test system: Salmonella typhi
# Test: Antibacterial activity against Salmonella typhi measured after 24 hrs by two-fold serial dilution method
# Format: functional, Salmonella enterica subsp. enterica serovar Typhi
# Details: Salmonella enterica
# Outline: (§2)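 Two-fold serial dilution in 96-well microtest plates following NCCLS guidance (micro broth dilution). Chloromycin and norfloxacin serve as positive controls. MIC is reported in µg/mL.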
row,Compound,MIC
1,COc1ccc2cc3[n+](cc2c1OCc1nc2ccccc2n1Cc1ccccc1F)CCc1cc2c(cc1-3)OCO2.[Cl-],4 µg/mL
2,CCCCCCCn1c(COc2c(OC)ccc3cc4[n+](cc23)CCc2cc3c(cc2-4)OCO3)nc2ccccc21.[Cl-],2 µg/mL
3,COc1ccc2cc3[n+](cc2c1OCc1nc2ccccc2n1Cc1cccc(F)c1)CCc1cc2c(cc1-3)OCO2.[Cl-],256 µg/mL

# Test system: Staphylococcus aureus
# Test: Antibacterial activity against Staphylococcus aureus ATCC 25923 measured after 24 hrs by two-fold serial dilution method
# Format: functional
# Details: ATCC 25923, 24 h
# Outline: as §1
row,Compound,MIC
1,COc1ccc2cc3[n+](cc2c1OCc1nc2ccccc2n1Cc1ccccc1F)CCc1cc2c(cc1-3)OCO2.[Cl-],2 µg/mL
2,CCCCCCCn1c(COc2c(OC)ccc3cc4[n+](cc23)CCc2cc3c(cc2-4)OCO3)nc2ccccc21.[Cl-],4 µg/mL
3,COc1ccc2cc3[n+](cc2c1OCc1nc2ccccc2n1Cc1cccc(F)c1)CCc1cc2c(cc1-3)OCO2.[Cl-],512 µg/mL

# Test system: Staphylococcus aureus
# Test: Antibacterial activity against methicillin-resistant Staphylococcus aureus N315 measured after 24 hrs by two-fold serial dilution method
# Format: functional
# Details: N315, 24 h
# Outline: as §2
row,Compound,MIC
1,COc1ccc2cc3[n+](cc2c1OCc1nc2ccccc2n1Cc1ccccc1F)CCc1cc2c(cc1-3)OCO2.[Cl-],512 µg/mL
2,CCCCCCCn1c(COc2c(OC)ccc3cc4[n+](cc23)CCc2cc3c(cc2-4)OCO3)nc2ccccc21.[Cl-],8 µg/mL
3,COc1ccc2cc3[n+](cc2c1OCc1nc2ccccc2n1Cc1cccc(F)c1)CCc1cc2c(cc1-3)OCO2.[Cl-],512 µg/mL

# Test system: Micrococcus luteus
# Test: Antibacterial activity against Micrococcus luteus ATCC 4698 measured after 24 hrs by two-fold serial dilution method
# Format: functional
# Details: NCTC 2665, 24 h
# Outline: as §1
row,Compound,MIC
1,COc1ccc2cc3[n+](cc2c1OCc1nc2ccccc2n1Cc1ccccc1F)CCc1cc2c(cc1-3)OCO2.[Cl-],8 µg/mL
2,CCCCCCCn1c(COc2c(OC)ccc3cc4[n+](cc23)CCc2cc3c(cc2-4)OCO3)nc2ccccc21.[Cl-],64 µg/mL
3,COc1ccc2cc3[n+](cc2c1OCc1nc2ccccc2n1Cc1cccc(F)c1)CCc1cc2c(cc1-3)OCO2.[Cl-],16 µg/mL

# Test system: Escherichia coli
# Test: Induction of Escherichia coli supercoiled pET-28a DNA cleavage measured at 0.1 mM after 5 hrs by agarose gel electrophoresis method
# Details: not given
row,Compound,Activity
1,CCCCCCCn1c(COc2c(OC)ccc3cc4[n+](cc23)CCc2cc3c(cc2-4)OCO3)nc2ccccc21.[Cl-],Dose-dependent effect

# Organism: Bos taurus
# Test: Binding affinity to calf thymus DNA assessed as hypochromic effect by UV-vis spectroscopy
# Details: not given
row,Compound,Activity
1,CCCCCCCn1c(COc2c(OC)ccc3cc4[n+](cc23)CCc2cc3c(cc2-4)OCO3)nc2ccccc21.[Cl-],Active

# Organism: Bos taurus
# Test: Binding affinity to calf thymus DNA assessed as increase in maximum absorption peak at 260 nm by UV-vis spectroscopy
# Details: not given
# Outline: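 Absorption spectra of DNA recorded at pH 7.4 and 298 K with increasing concentrations of added agent. Absorbance at 260 nm of the complex is compared with the summed absorbance of free DNA and free agent.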
row,Compound,Activity
1,CCCCCCCn1c(COc2c(OC)ccc3cc4[n+](cc23)CCc2cc3c(cc2-4)OCO3)nc2ccccc21.[Cl-],Dose-dependent effect

# Test system: Bacillus subtilis
# Test: Antibacterial activity against Bacillus subtilis measured after 24 hrs by two-fold serial dilution method
# Format: functional
# Details: not given
# Outline: as §1
row,Compound,MIC
1,COc1ccc2cc3[n+](cc2c1OCc1nc2ccccc2n1Cc1ccccc1F)CCc1cc2c(cc1-3)OCO2.[Cl-],256 µg/mL
2,CCCCCCCn1c(COc2c(OC)ccc3cc4[n+](cc23)CCc2cc3c(cc2-4)OCO3)nc2ccccc21.[Cl-],32 µg/mL
3,COc1ccc2cc3[n+](cc2c1OCc1nc2ccccc2n1Cc1cccc(F)c1)CCc1cc2c(cc1-3)OCO2.[Cl-],512 µg/mL

# Test system: Aspergillus flavus
# Test: Antifungal activity against Aspergillus flavus measured after 24 hrs by two-fold serial dilution method
# Format: functional
# Details: not given
# Outline: as §1
row,Compound,MIC80
1,COc1ccc2cc3[n+](cc2c1OCc1nc2ccccc2n1Cc1ccccc1F)CCc1cc2c(cc1-3)OCO2.[Cl-],8 µg/mL
2,CCCCCCCn1c(COc2c(OC)ccc3cc4[n+](cc23)CCc2cc3c(cc2-4)OCO3)nc2ccccc21.[Cl-],32 µg/mL
3,COc1ccc2cc3[n+](cc2c1OCc1nc2ccccc2n1Cc1cccc(F)c1)CCc1cc2c(cc1-3)OCO2.[Cl-],32 µg/mL

# Test system: Escherichia coli
# Test: Induction of membrane permeabilization in Escherichia coli DH52 at 12 times MIC by propidium iodide staining-based fluorescence analysis
# Format: functional
# Details: not given
# Outline: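 Propidium iodide uptake measured by fluorescence in E. coli DH52 exposed to agent at 12 × MIC. The dye enters bacteria with compromised membranes and fluoresces on binding DNA.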
row,Compound,Activity
1,CCCCCCCn1c(COc2c(OC)ccc3cc4[n+](cc23)CCc2cc3c(cc2-4)OCO3)nc2ccccc21.[Cl-],Active
